Laboratory results taken from publication PMC6133080 (European Journal of Drug Metabolism and Pharmacokinetics, 2018).
Like-named read-outs stand apart in the source and are kept apart here.

How the values were obtained:
p-glycoprotein (P-gp) = settings: cited from earlier work
[1] = cited from earlier work
CYP = settings: in vitro; cited from earlier work
[2] = type: in vivo, human
esterases = settings: in vitro; cited from earlier work
[3] = type: in vivo, human; remark: listed apart in the source
Method in brief: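 Open-label, fixed-sequence, two-period study in 26 healthy subjects. A single oral 150 mg dose was given alone, then the morning after the last of 7 daily oral 600 mg co-drug doses. Doses were ≥14 days apart. Plasma sampled pre-dose to 72 h and assayed by LC-MS/MS. Cmax observed; AUC by linear-up/log-down trapezoidal rule; log values analysed by ANOVA (treatment fixed, subject random), giving geometric mean ratios with 90% CIs.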

[4] = Rifampicin study: safety and tolerability; type: in vivo, human; settings: for Subjects with any AE (s) / Subjects with chromaturia / Subjects with cough / Subjects with dermatitis contact / Subjects with diarrhea / Subjects with dizziness / Subjects with dysphagia / Subjects with eye pain / Subjects with fatigue / Subjects with feces discolored / Subjects with feeling hot / Subjects with flatulence / Subjects with headache / Subjects with influenza / Subjects with laceration / Subjects with nausea / Subjects with night sweats / Subjects with oropharyngeal pain / Subjects with pollakiuria / Subjects with rhinitis / Subjects with vessel puncture site paresthesia: nintedanib 150 mg single dose, rifampicin 600 mg once daily for 7 days
Method in brief: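 26 healthy subjects in an open-label, two-period, fixed-sequence design. A single oral nintedanib 150 mg dose was given alone, then again the morning after the last oral rifampicin 600 mg once-daily dose (7 days), with ≥14 days between nintedanib doses. AEs within 72 h of each nintedanib dose were assigned to that period. AEs later than 72 h after nintedanib alone and before rifampicin started were counted as washout. Labs, vital signs, 12-lead ECG and physical exam were also assessed.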

[5] = Ketoconazole study: safety and tolerability; type: in vivo, human; settings: for Subjects with abdominal pain upper / Subjects with any AE (s) / Subjects with back pain / Subjects with dizziness / Subjects with dry mouth / Subjects with excoriation / Subjects with fatigue / Subjects with headache / Subjects with nasopharyngitis / Subjects with ocular hyperemia / Subjects with puncture site induration / Subjects with puncture site pain: nintedanib 50 mg single dose, ketoconazole 400 mg once daily for 3 days
Method in brief: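 Healthy subjects in an open-label 2-way crossover with randomized sequences. The pilot period had 8 subjects and the main period 26 further subjects. Nintedanib 50 mg was given alone and after ketoconazole 400 mg once daily for 3 days (1 h after the last dose in the pilot), with ≥14 days between nintedanib doses. AEs from one drug intake to the next, washout included, were assigned to that treatment period (nintedanib, ketoconazole, or both). Labs, vital signs, 12-lead ECG and physical exam were also recorded.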

[6] = co-administration with ketoconazole
[7] = test nintedanib 50 mg + ketoconazole 400 mg vs reference nintedanib 50 mg
[8] = co-administration with rifampicin
[9] = test nintedanib 150 mg + rifampicin 600 mg vs reference nintedanib 150 mg
[10] = single dose of nintedanib alone and with rifampicin
[11] = single dose of nintedanib alone and with ketoconazole

COC(=O)c1ccc2c(c1)NC(=O)/C2=C(\Nc1ccc(N(C)C(=O)CN2CCN(C)CC2)cc1)c1ccccc1 [Nintedanib]
Substrate for p-glycoprotein (P-gp) (p-glycoprotein (P-gp)): substrate | Terminal half-life [1]: 10 to 15 h | Volume of distribution ([1]; geometric mean): 1050 L | Percentage absorbed ([1]; nintedanib 100 mg in healthy volunteers, estimated): 23% | Absolute bioavailability ([1]; nintedanib 100 mg in healthy volunteers): approximately 5% | Time to maximum plasma concentration ([1]; oral administration): 2 to 4 h | Time to steady state ([1]; oral dosing): ≤ 7 days | Share of CYP-dependent metabolism (CYP): about 5% | Effect on tmax and t½ of nintedanib ([2]; co-administration of ketoconazole): unaffected | Increase in exposure to nintedanib based on AUC [2, 6]: about 1.6 fold | Increase in exposure to nintedanib based on Cmax [2, 6]: ~1.7 fold | Tmax ([2]; human, plasma, oral): 3 h | half-life ([2]; human, plasma, oral): 15.6 h | AUC(0-inf) ([2]; human, plasma, po, 50 mg): 38.6 ng·h/mL | AUC(0-t) ([2]; human, plasma, po, 50 mg): 35.7 ng·h/mL | Cmax ([2]; human, plasma, po, 50 mg): 4.19 ng/mL | half-life ([2]; human, plasma, po, 50 mg): 18.1 h | Exposure to nintedanib (AUC0–∞, Cmax, AUC0–tz) higher when co-administered with ketoconazole than alone ([2]; nintedanib 50 mg, ketoconazole 400 mg once daily for 3 days): 1.6–1.7 fold | Relative bioavailability, GMR (90% CI) of AUC0–tz [2, 7]: 168.1 (155.3–182.0) % | Relative bioavailability, GMR (90% CI) of AUC0–∞ [2, 7]: 160.5 (148.2–173.7) % | Relative bioavailability, GMR (90% CI) of Cmax [2, 7]: 179.6 (157.6–204.8) % | Share of ester cleavage (esterases): about 25% | Effect on tmax and t½ of nintedanib ([3]; co-administration of rifampicin): unaffected | Reduction of exposure to nintedanib based on AUC [3, 8]: about 50% | Reduction of exposure to nintedanib based on Cmax [3, 8]: ~60% | Tmax ([3]; human, plasma, oral): 4 h | half-life ([3]; human, plasma, oral): 23.4 h | AUC(0-inf) ([3]; human, plasma, po, 150 mg): 183 ng·h/mL | AUC(0-t) ([3]; human, plasma, po, 150 mg): 173 ng·h/mL | Cmax ([3]; human, plasma, po, 150 mg): 22.1 ng/mL | half-life ([3]; human, plasma, po, 150 mg): 22.5 h | Relative bioavailability, GMR (90% CI) of AUC0–tz [3, 9]: 50.0 (46.9–53.3) % | Relative bioavailability, GMR (90% CI) of AUC0–∞ [3, 9]: 50.1 (47.2–53.3) % | Relative bioavailability, GMR (90% CI) of Cmax [3, 9]: 59.8 (53.8–66.4) % | Subjects with any AE (s) [4]: 5 (19.2) n (%) | Subjects with chromaturia [4]: 0 n (%) | Subjects with cough [4]: 0 n (%) | Subjects with dermatitis contact [4]: 0 n (%) | Subjects with diarrhea [4]: 5 (19.2) n (%) | Subjects with dizziness [4]: 0 n (%) | Subjects with dysphagia [4]: 0 n (%) | Subjects with eye pain [4]: 0 n (%) | Subjects with fatigue [4]: 0 n (%) | Subjects with feces discolored [4]: 0 n (%) | Subjects with feeling hot [4]: 0 n (%) | Subjects with flatulence [4]: 0 n (%) | Subjects with headache [4]: 1 (3.8) n (%) | Subjects with influenza [4]: 0 n (%) | Subjects with laceration [4]: 0 n (%) | Subjects with nausea [4]: 0 n (%) | Subjects with night sweats [4]: 0 n (%) | Subjects with oropharyngeal pain [4]: 0 n (%) | Subjects with pollakiuria [4]: 0 n (%) | Subjects with rhinitis [4]: 0 n (%) | Subjects with vessel puncture site paresthesia [4]: 0 n (%) | Serious AEs [4, 10]: No serious AEs | Tolerability [4, 10]: well tolerated | Subjects with abdominal pain upper [5]: 0 n (%) | Subjects with any AE (s) [5]: 8 (25.8) n (%) | Subjects with back pain [5]: 0 n (%) | Subjects with dizziness [5]: 1 (3.2) n (%) | Subjects with dry mouth [5]: 0 n (%) | Subjects with excoriation [5]: 0 n (%) | Subjects with fatigue [5]: 1 (3.2) n (%) | Subjects with headache [5]: 5 (16.1) n (%) | Subjects with nasopharyngitis [5]: 2 (6.5) n (%) | Subjects with ocular hyperemia [5]: 1 (3.2) n (%) | Subjects with puncture site induration [5]: 0 n (%) | Subjects with puncture site pain [5]: 0 n (%) | Serious AEs [5, 11]: No serious AEs | Tolerability [5, 11]: well tolerated

CO[C@H]1/C=C/O[C@@]2(C)Oc3c(C)c(O)c4c(O)c(c(/C=N/N5CCN(C)CC5)c(O)c4c3C2=O)NC(=O)/C(C)=C\C=C\[C@H](C)[C@H](O)[C@@H](C)[C@@H](O)[C@@H](C)[C@H](OC(C)=O)[C@@H]1C [Rifampicin]
Subjects with any AE (s) [4]: 25 (100) n (%) | Subjects with chromaturia [4]: 25 (100) n (%) | Subjects with cough [4]: 1 (4.0) n (%) | Subjects with dermatitis contact [4]: 0 n (%) | Subjects with diarrhea [4]: 1 (4.0) n (%) | Subjects with dizziness [4]: 2 (8.0) n (%) | Subjects with dysphagia [4]: 1 (4.0) n (%) | Subjects with eye pain [4]: 1 (4.0) n (%) | Subjects with fatigue [4]: 2 (8.0) n (%) | Subjects with feces discolored [4]: 3 (12.0) n (%) | Subjects with feeling hot [4]: 1 (4.0) n (%) | Subjects with flatulence [4]: 2 (8.0) n (%) | Subjects with headache [4]: 5 (20.0) n (%) | Subjects with influenza [4]: 0 n (%) | Subjects with laceration [4]: 1 (4.0) n (%) | Subjects with nausea [4]: 1 (4.0) n (%) | Subjects with night sweats [4]: 1 (4.0) n (%) | Subjects with oropharyngeal pain [4]: 0 n (%) | Subjects with pollakiuria [4]: 1 (4.0) n (%) | Subjects with rhinitis [4]: 1 (4.0) n (%) | Subjects with vessel puncture site paresthesia [4]: 0 n (%)

CC(=O)N1CCN(c2ccc(OCC3COC(Cn4ccnc4)(c4ccc(Cl)cc4Cl)O3)cc2)CC1 (centres unmarked) [Ketoconazole]
Subjects with abdominal pain upper [5]: 1 (2.9) n (%) | Subjects with any AE (s) [5]: 3 (8.8) n (%) | Subjects with back pain [5]: 0 n (%) | Subjects with dizziness [5]: 0 n (%) | Subjects with dry mouth [5]: 1 (2.9) n (%) | Subjects with excoriation [5]: 0 n (%) | Subjects with fatigue [5]: 0 n (%) | Subjects with headache [5]: 2 (5.9) n (%) | Subjects with nasopharyngitis [5]: 0 n (%) | Subjects with ocular hyperemia [5]: 0 n (%) | Subjects with puncture site induration [5]: 0 n (%) | Subjects with puncture site pain [5]: 0 n (%)
